Data from ChEMBL document CHEMBL2169800 (J Med Chem, 2012).
Calls of active or inactive are those of the source. The calls are words filed in the database; no cut-off is given here.

What was measured:
[1] = molecular target: T1, Fatty-acid amide hydrolase 1 (Rattus norvegicus, UniProt P97612); test: Inhibition of FAAH in rat brain homogenates pre-incubated for 10 mins before addition of [3H]anandamide and [3H]AEA substrates for 30 mins by liquid scintillation counting; format: tissue-based; conditions: read-out: IC50
T1 sequence (P97612 whole entry): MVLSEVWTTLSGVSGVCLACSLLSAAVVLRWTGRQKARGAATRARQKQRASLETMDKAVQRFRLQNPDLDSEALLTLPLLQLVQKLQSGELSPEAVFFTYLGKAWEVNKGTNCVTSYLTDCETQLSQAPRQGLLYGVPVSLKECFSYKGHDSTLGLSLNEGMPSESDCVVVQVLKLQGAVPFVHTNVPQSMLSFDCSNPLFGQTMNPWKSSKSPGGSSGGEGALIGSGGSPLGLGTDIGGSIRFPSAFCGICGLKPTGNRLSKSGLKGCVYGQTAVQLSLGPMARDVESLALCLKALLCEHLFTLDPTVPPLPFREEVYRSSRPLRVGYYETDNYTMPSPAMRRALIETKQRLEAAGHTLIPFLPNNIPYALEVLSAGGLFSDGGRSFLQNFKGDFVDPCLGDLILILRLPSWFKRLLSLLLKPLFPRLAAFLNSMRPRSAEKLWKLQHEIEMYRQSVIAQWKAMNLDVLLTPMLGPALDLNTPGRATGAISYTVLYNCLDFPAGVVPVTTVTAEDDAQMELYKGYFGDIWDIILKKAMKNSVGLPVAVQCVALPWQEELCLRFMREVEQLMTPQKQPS
Outline: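 Rat whole-brain homogenate (50 ug protein/sample) in 50 mM TRIS pH 7.4, 0.05 % fatty acid free BSA; inhibitor pre-incubated 10 min, then 1 uM unlabelled AEA plus 0.6 nM [3H]-AEA added for 30 min at 37°C. Stopped with cold 1:1 CHCl3/MeOH; aqueous phase counted.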

[2] = molecular target: T2, Prostaglandin G/H synthase 1 (Ovis aries, UniProt P05979); test: Inhibition of ovine COX1 pre-incubated for 10 mins before arachidonic acid substrate addition by enzyme immunoassay
T2 sequence (P05979 whole entry): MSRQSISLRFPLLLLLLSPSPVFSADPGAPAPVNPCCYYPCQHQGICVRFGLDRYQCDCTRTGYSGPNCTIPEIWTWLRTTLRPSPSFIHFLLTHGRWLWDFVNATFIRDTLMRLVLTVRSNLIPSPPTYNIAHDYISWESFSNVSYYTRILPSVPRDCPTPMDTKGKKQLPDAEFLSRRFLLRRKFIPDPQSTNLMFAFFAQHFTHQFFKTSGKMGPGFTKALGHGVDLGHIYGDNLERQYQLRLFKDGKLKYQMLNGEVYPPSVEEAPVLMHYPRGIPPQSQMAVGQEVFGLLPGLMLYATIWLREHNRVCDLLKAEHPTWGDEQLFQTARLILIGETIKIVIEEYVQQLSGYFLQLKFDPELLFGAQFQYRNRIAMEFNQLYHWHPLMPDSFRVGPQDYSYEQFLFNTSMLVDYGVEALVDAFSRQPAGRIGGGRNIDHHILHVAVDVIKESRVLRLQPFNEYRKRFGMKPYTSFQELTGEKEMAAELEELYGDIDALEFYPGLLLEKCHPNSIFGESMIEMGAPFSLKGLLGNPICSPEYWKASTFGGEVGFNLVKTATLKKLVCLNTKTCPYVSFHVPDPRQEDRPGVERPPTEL
Outline: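 Ovine COX-1 pre-incubated with inhibitor for 10 min at 37 °C, then 5 μM arachidonic acid for 2 min at 37 °C. Stopped with HCl; PGH2 reduced to PGF2α with SnCl2 and measured by competitive EIA (PG antibody, PG-acetylcholinesterase conjugate), absorbance at 412 nm.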

[3] = molecular target: T3, Prostaglandin G/H synthase 2 (Homo sapiens, UniProt P35354); test: Inhibition of human COX2 pre-incubated for 10 mins before substrate addition by enzyme immunoassay
T3 sequence (P35354 whole entry): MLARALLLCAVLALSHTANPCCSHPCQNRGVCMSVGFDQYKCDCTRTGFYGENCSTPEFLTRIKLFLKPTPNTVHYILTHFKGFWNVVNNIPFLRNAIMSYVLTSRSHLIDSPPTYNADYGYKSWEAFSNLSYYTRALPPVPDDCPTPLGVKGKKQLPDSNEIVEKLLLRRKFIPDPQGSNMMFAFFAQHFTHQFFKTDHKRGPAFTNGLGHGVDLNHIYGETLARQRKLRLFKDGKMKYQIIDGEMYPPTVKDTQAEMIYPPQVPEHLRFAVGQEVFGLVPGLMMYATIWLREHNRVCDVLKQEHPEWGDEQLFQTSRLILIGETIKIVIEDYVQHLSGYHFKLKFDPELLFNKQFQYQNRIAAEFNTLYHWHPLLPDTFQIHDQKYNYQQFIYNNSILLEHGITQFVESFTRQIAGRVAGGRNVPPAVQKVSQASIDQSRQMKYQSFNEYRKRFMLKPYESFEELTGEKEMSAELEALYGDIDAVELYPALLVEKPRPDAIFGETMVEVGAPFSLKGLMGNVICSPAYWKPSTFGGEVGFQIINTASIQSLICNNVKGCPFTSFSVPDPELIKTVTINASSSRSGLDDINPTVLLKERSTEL

[4] = molecular target: T4, Fatty-acid amide hydrolase 1 (Rattus norvegicus) (UniProt P97612); test: Potency index, ratio of IC50 for carprofen to IC50 for compound against FAAH in rat brain homogenates pre-incubated for 10 mins before addition of [3H]anandamide and [3H]AEA substrates for 30 mins by liquid scintillation counting; format: tissue-based
T4 sequence (whole entry): T1 sequence (P97612 whole entry)

[5] = molecular target: T4, Fatty-acid amide hydrolase 1 (Rattus norvegicus); conditions: Brain, 30 uM

Compound | IC50 [1] [µM] | IC50 [2] [µM] | IC50 [3] [µM] | Ratio IC50 [4] | inhibition [5]
CC(C(=O)O)c1ccc2c(c1)[nH]c1ccccc12 (racemic) | 4.6 | > 100 | > 100 |  | 
CC(C(=O)Nc1ccccc1)c1ccc2c(c1)[nH]c1ccc(Cl)cc12 (racemic) | 2.9 | > 100 | > 100 | 26 | 
CC(C(=O)O)c1ccc2c3cc(Cl)ccc3n(C(=O)c3cnc[nH]3)c2c1 (racemic) | 5.6 | 12.8 | > 100 |  | 
COC(=O)C(C)c1ccc2c(c1)[nH]c1ccc(Cl)cc12 (racemic) | 22.1 | > 100 | > 100 |  | 
CC(C(=O)O)c1ccc2c3cc(Cl)ccc3n(C)c2c1 (racemic) | 15.5 | > 100 | > 100 |  | 
CCCCCCOC(=O)n1c2ccc(Cl)cc2c2ccc(C(C)C(=O)O)cc21 (racemic) | 31.6 | 17.2 | > 100 |  | 
CCCCCCNC(=O)n1c2ccc(Cl)cc2c2ccc(C(C)C(=O)O)cc21 (racemic) | 3.2 | > 100 | > 100 |  | 
COc1ccccc1Cn1c2ccc(Cl)cc2c2ccc(C(C)C(=O)O)cc21 (racemic) | > 100 | > 100 | > 100 |  | inactive
CC(C(=O)O)c1ccc2c3cc(Cl)ccc3n(C(=O)c3ccc(Cl)c(Cl)c3)c2c1 (racemic) | > 100 | > 100 | > 100 |  | 
CC(C(=O)O)c1ccc2c3cc(Cl)ccc3n(Cc3ccc(Cl)cc3)c2c1 (racemic) | 10.2 | > 100 | > 100 |  | 
CC(C(=O)O)c1ccc2c3cc(Cl)ccc3n(Cc3ccccc3)c2c1 (racemic) | 23.3 | > 100 | > 100 |  | 
COc1ccc(C(=O)n2c3ccc(Cl)cc3c3ccc(C(C)C(=O)O)cc32)cc1 (racemic) | 10.6 | > 100 | > 100 |  | 
CC(C(=O)O)c1ccc2c3cc(Cl)ccc3n(Cc3ccc(C#N)cc3)c2c1 (racemic) | 33.4 | > 100 | > 100 |  | 
CC(C(=O)O)c1ccc2c3cc(Cl)ccc3n(C(=O)c3cccc(Cl)c3)c2c1 (racemic) | 20.1 | > 100 | > 100 |  | 
CC(C(=O)O)c1ccc2c3cc(Cl)ccc3n(C(=O)c3ccc(Cl)cc3)c2c1 (racemic) | 22 | 74.3 | 72.3 |  | 
C[C@@H](C(=O)O)c1ccc2c3cc(Cl)ccc3n(C(=O)c3cocn3)c2c1 | 53.2 | > 100 | > 100 |  | 
COc1cccc(Cn2c3ccc(Cl)cc3c3ccc(C(C)C(=O)O)cc32)c1 (racemic) | 32.5 | > 100 | > 100 |  | 
C[C@H](C(=O)O)c1ccc2c(c1)[nH]c1ccc(Cl)cc12 |  | 5.6 |  |  | 
CC(C(=O)O)c1ccc2c3cc(Cl)ccc3n(C(=O)NC3CCCCC3)c2c1 (racemic) | > 100 | > 100 | > 100 |  | 
C[C@@H](C(=O)O)c1ccc2c(c1)[nH]c1ccc(Cl)cc12 |  | > 100 |  |  | 
